Source: ChEMBL document CHEMBL1255566, “Rigid analogues of the α2-adrenergic blocker atipamezole: small changes, big consequences” (J Med Chem, 2010)

Key:
[1] = target: T1, Alpha-2A adrenergic receptor (Homo sapiens) (UniProt P08913); experiment: Antagonist activity at human adrenergic alpha2A receptor expressed in CHO cells assessed as inhibition of adrenaline-induced [35S]GTPgammaS binding after 30 mins by scintillation counting; format: functional, cell-based
T1 sequence (whole entry): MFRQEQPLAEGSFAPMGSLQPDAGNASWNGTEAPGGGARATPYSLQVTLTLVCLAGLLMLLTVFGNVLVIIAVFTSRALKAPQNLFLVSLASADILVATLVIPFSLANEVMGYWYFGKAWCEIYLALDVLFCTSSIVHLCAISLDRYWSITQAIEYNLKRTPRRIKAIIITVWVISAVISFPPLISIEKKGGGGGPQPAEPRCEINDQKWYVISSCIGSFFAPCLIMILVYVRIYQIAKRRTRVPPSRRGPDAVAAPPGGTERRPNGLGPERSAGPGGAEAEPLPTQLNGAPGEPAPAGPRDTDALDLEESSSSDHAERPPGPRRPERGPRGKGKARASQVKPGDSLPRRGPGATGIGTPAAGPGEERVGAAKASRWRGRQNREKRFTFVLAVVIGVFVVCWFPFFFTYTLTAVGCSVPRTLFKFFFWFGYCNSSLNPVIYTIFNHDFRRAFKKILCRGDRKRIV
Summary of the method: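 Inhibition of adrenaline-stimulated [35S]GTPγS binding in CHO cells expressing human α2A receptors. Compounds were also run alone to check for any stimulation of [35S]GTPγS binding. Antagonist potency is reported as pKB, taken as the potency that inhibits 50% of adrenaline-induced binding.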

Mus musculus [2] = experiment: Antihypothermic activity in po dosed NMRI mouse assessed as inhibition of guanabenz-induced hypothermia administered 35 mins before guanabenz challenge measured after 25 mins; format: functional
Summary of the method: (§1)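 Mice got the compound by intraperitoneal injection or oral gavage before guanabenz challenge, and reversal of guanabenz-induced hypothermia was scored. Five animals were tested per dose. ED50 is the dose giving an inhibitory effect in 50% of guanabenz-treated animals, with 95% confidence limits.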

[3] = target: T2, Alpha-1B adrenergic receptor (Homo sapiens, UniProt P35368); experiment: Displacement of [3H]-prazosin from human adrenergic alpha-1b receptor expressed in CHO cells after 120 mins by liquid scintillation counting; format: cell-based
T2 sequence (P35368 whole entry): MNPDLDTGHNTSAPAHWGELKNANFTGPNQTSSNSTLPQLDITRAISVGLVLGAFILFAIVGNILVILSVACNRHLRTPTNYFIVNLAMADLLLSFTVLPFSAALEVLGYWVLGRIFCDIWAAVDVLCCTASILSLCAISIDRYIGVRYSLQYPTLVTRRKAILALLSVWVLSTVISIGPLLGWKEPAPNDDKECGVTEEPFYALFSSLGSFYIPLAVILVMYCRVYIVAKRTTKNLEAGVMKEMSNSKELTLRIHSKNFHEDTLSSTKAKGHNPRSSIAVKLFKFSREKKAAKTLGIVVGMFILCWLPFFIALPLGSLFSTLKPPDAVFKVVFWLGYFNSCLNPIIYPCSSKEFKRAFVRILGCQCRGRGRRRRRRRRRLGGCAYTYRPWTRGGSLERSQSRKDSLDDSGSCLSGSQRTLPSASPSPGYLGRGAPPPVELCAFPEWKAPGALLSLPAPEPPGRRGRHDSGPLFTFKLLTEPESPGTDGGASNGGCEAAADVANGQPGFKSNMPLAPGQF
Summary of the method: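 Competition binding at human α1b receptors stably expressed in CHO cells. Affinity values are means ± SEM of at least two experiments, each in duplicate.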

Mus musculus [4] = experiment: Antihypothermic activity in ip dosed NMRI mouse assessed as inhibition of guanabenz-induced hypothermia administered 5 mins before guanabenz challenge measured after 25 mins; format: functional; summary of the method: as §1
Mus musculus [5] = experiment: Ratio of ED50 for santihypothermic activity in po dosed NMRI mouse to ED50 for antihypothermic activity in ip dosed NMRI mouse; format: functional
Summary of the method: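 Guanabenz-induced hypothermia in mice, five animals per dose. ED50 (the dose inhibiting hypothermia in 50% of guanabenz-treated animals) was obtained after oral gavage and after intraperitoneal injection, and the ratio po/ip was then calculated.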

[6] = target: T3, Alpha-2C adrenergic receptor (Homo sapiens, UniProt P18825); experiment: Displacement of [3H]-RX821002 from human adrenergic Alpha-2C receptor expressed in rat C6 cells after 120 mins by liquid scintillation counting; format: cell-based
T3 sequence (P18825 whole entry): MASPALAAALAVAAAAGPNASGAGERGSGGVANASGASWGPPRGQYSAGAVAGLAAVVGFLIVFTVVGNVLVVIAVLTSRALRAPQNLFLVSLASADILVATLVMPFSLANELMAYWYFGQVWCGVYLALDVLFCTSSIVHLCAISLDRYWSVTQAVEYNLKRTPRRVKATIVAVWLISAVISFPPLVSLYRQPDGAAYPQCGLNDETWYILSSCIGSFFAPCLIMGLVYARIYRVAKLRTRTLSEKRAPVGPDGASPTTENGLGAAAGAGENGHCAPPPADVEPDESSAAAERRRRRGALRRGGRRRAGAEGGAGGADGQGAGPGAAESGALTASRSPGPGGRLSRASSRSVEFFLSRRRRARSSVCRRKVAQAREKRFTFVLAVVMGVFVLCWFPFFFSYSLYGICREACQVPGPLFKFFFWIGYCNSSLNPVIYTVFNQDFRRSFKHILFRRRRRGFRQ

[7] = target: T4, Alpha-2B adrenergic receptor (Homo sapiens, UniProt P18089); experiment: Displacement of [3H]-RX821002 from human adrenergic alpha2B receptor expressed in rat C6 cells after 120 mins by liquid scintillation counting; format: cell-based
T4 sequence (P18089 whole entry): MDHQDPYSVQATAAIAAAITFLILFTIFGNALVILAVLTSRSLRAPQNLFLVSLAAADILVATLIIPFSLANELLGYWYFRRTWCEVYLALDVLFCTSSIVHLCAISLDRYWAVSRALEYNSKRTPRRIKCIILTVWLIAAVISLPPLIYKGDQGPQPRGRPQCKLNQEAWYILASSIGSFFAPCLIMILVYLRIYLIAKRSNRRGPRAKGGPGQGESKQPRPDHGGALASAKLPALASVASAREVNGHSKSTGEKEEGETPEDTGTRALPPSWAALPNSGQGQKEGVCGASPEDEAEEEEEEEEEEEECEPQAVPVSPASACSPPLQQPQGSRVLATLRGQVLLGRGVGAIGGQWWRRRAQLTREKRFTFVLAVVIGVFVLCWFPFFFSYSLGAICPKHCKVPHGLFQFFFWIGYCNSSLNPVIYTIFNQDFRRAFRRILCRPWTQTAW

[8] = target: T5, Alpha-2A adrenergic receptor (Homo sapiens, UniProt P08913); experiment: Displacement of [3H]-RX821002 from human adrenergic alpha2A receptor expressed in rat C6 cells after 120 mins by liquid scintillation counting; format: cell-based
T5 sequence (P08913 whole entry): T1 sequence (whole entry)
Summary of the method: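 Competition binding at human α2A receptors expressed in C6 glial cells. Affinity values are means ± SEM of at least two experiments, each in duplicate.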

Mus musculus [9] = experiment: Increase of normetanephrine level in NMRI mouse cortex at 10 mg/kg, ip after 1 hr microwave irradiation; format: functional; settings: route intraperitoneal
Summary of the method: (§2)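 Single intraperitoneal dose; mice were killed by head-focused microwave irradiation 1 h later. Frontal cortex normetanephrine, an extracellular noradrenaline metabolite, was measured and expressed as increase relative to control animals, giving dose-response data across 0.16 to 10 mg/kg.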

Mus musculus [10] = experiment: Increase of normetanephrine level in NMRI mouse cortex at 0.16 to 10 mg/kg, ip after 1 hr microwave irradiation; format: functional; settings: dose mg/kg 0.16-10; route intraperitoneal; summary of the method: as §2
Rattus norvegicus [11] = experiment: Cardiotoxicity in pithed Sprague-Dawley rat assessed as increase of diastolic pressure at > 0.63 ug/kg, iv; format: toxicity, organism-based; settings: in vivo, 0.00063 mg/kg
Rattus norvegicus [12] = experiment: Cardiotoxicity in anesthetized Sprague-Dawley rat assessed as increase of diastolic pressure at up to 0.16 ug/kg, iv; format: toxicity, organism-based; settings: in vivo, 0.00016 mg/kg
Rattus norvegicus [13] = experiment: Cardiotoxicity in anesthetized Sprague-Dawley rat assessed as increase of diastolic pressure at 10 ug/kg, iv; format: toxicity, organism-based; settings: in vivo, 0.01 mg/kg
Rattus norvegicus [14] = experiment: Cardiotoxicity in pithed Sprague-Dawley rat assessed as increase of diastolic pressure at 2.5 ug/kg, iv in presence of prazosin; format: toxicity, organism-based; settings: in vivo, 0.0025 mg/kg
Rattus norvegicus [15] = experiment: Cardiotoxicity in pithed Sprague-Dawley rat assessed as increase of diastolic pressure at 2.5 ug/kg, iv in presence of rauwolscine; format: toxicity, organism-based; settings: in vivo, 0.0025 mg/kg
Mus musculus [16] = experiment: Increase of normetanephrine level in ip dosed NMRI mouse cortex after 1 hr microwave irradiation; format: functional, organism-based; summary of the method: as §2
[17] = Mus musculus, NMRI, po, read-out: ED50
[18] = Mus musculus, NMRI, ip, read-out: ED50

Structure (SMILES) | pKb [1] | ED50 (Mus musculus [2]; [17]) | Ki [3] | ED50 (Mus musculus [4]; [18]) | Ratio ED50 (Mus musculus [5]) | Ki [6] | Ki [7] | Ki [8] | Activity (Mus musculus [9]) | Activity (Mus musculus [10]) | ED50 (Mus musculus [2]) | Activity (Rattus norvegicus [11]) | Activity (Rattus norvegicus [12]) | Activity (Rattus norvegicus [13]) | ED50 (Mus musculus [4]) | Activity (Rattus norvegicus [14]) | Activity (Rattus norvegicus [15]) | Activity (Mus musculus [16])
CC1(C)C2c3ccccc3C[C@@]21c1c[nH]cn1 (single isomer, unassigned) | 8.97 | 0.47 mg/kg | 178 nM | 0.07 mg/kg | 6.7 | 1.17 nM | 1.15 nM | 1.07 nM |  |  |  |  |  |  |  |  |  | 
CC[C@H]1c2ccccc2[C@H]2C[C@]21c1c[nH]cn1 (relative stereo) | 8.91 | 0.04 mg/kg | 40.7 nM | 0.03 mg/kg | 1.3 | 1.26 nM | 1.62 nM | 0.513 nM |  |  |  |  |  |  |  |  |  | 
CCC1(c2c[nH]cn2)Cc2ccccc2C1 [ATIPAMEZOLE] | 8.05 | 1.95 mg/kg |  | 0.19 mg/kg | 10.3 |  |  |  | 258% |  |  |  |  |  |  |  |  | 
C[C@H]1[C@@H]2c3ccccc3C[C@]12c1c[nH]cn1 | 9.67 | 0.19 mg/kg | 33.1 nM | 0.06 mg/kg | 3.2 | 0.295 nM | 0.204 nM | 0.174 nM |  |  |  |  |  |  |  |  |  | 
c1ccc2c(c1)C[C@]1(c3cnc[nH]3)C[C@H]21 (stereo in doubt; (+)-1) |  |  | 3.55 nM |  | 3.5 | 0.263 nM | 0.275 nM | 0.0794 nM |  | 3096% | 0.07 mg/kg | Toxic | Non-toxic | 26 mmHg | 0.02 mg/kg | Toxic | Non-toxic | 
CCC[C@H]1c2ccccc2[C@H]2C[C@]21c1c[nH]cn1 (relative stereo) | 8.7 | 0.12 mg/kg | 8.91 nM | 0.1 mg/kg | 1.2 | 1.48 nM | 2.29 nM | 0.851 nM |  |  |  |  |  |  |  |  |  | 
CNCCCN1c2ccccc2CCc2ccccc21 [DESIPRAMINE] |  |  |  |  |  |  |  |  | 223% |  |  |  |  |  |  |  |  | 
CCO[C@H]1c2ccccc2[C@H]2C[C@]21c1c[nH]cn1 (relative stereo) | 8.36 | 0.03 mg/kg | 39.8 nM | 0.16 mg/kg | 0.2 | 10.2 nM | 9.77 nM | 3.31 nM |  |  |  |  |  |  |  |  |  | 
CCC[C@H]1[C@@H]2c3ccccc3C[C@]12c1c[nH]cn1 | 9.24 | 0.33 mg/kg | 3.55 nM | 0.1 mg/kg | 3.3 | 0.437 nM | 0.347 nM | 0.407 nM |  |  |  |  |  |  |  |  |  | 
c1ccc2c(c1)C[C@]1(c3c[nH]cn3)C[C@H]21 (stereo in doubt; (+)-1) | 9.64 |  |  |  |  |  |  |  |  |  |  |  |  |  |  |  |  | Dose-dependent effect
CCCO[C@H]1c2ccccc2[C@H]2C[C@]21c1c[nH]cn1 (relative stereo) | 8.16 | 0.12 mg/kg |  | 0.29 mg/kg | 0.4 |  |  |  |  |  |  |  |  |  |  |  |  | 
CCC1(c2c[nH]cn2)Cc2ccc(F)cc2C1 (stereo not given) [FIPAMEZOLE] | 7.84 | 1.87 mg/kg | 2090 nM | 0.47 mg/kg | 4 | 13.8 nM | 6.76 nM | 7.24 nM | 247% |  |  |  |  |  |  |  |  | 
C[C@]12CC1(c1c[nH]cn1)Cc1ccccc12 (single isomer, unassigned) | 8.66 | 0.66 mg/kg | 39.8 nM | 0.06 mg/kg | 11 | 2.82 nM | 0.912 nM | 0.447 nM |  |  |  |  |  |  |  |  |  | 
